Source: ChEMBL document CHEMBL1144846, “Herkinorin analogues with differential beta-arrestin-2 interactions” (J Med Chem, 2008)
Calls of active or inactive are those of the source. The rule behind the calls is not given here.

target: T1, Mu-type opioid receptor (Homo sapiens, UniProt P35372); test: Agonist activity at human recombinant mu opioid receptor expressed in CHO cells by [35S]GTP-gamma-S binding assay relative to DAMGO; type: functional, cell-based
T1 sequence (P35372 whole entry): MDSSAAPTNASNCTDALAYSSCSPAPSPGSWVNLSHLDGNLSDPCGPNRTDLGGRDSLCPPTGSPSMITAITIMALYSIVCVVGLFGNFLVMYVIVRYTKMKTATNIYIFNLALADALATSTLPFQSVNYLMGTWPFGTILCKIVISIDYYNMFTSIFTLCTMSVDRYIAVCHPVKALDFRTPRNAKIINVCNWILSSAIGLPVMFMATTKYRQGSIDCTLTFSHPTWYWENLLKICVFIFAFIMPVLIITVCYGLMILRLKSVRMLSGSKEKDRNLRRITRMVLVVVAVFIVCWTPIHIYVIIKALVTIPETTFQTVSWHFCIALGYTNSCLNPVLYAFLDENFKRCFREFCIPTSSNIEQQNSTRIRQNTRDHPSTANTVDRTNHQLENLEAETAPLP

For `COC(=O)[C@@H]1C[C@H](NC(=O)c2ccccc2)C(=O)[C@H]2[C@@]1(C)CC[C@H]1C(=O)O[C@H](c3ccoc3)C[C@]21C`, which Emax is on record?
Its Emax is 134%.

For `COC(=O)[C@@H]1C[C@H](OC(=O)c2cccs2)C(=O)[C@H]2[C@@]1(C)CC[C@H]1C(=O)O[C@H](c3ccoc3)C[C@]21C`, which Emax is on record?
Its Emax is 95%.

How did the Emax turn out when `COC(=O)[C@@H]1C[C@H](OC(=O)c2cc3ccccc3o2)C(=O)[C@H]2[C@@]1(C)CC[C@H]1C(=O)O[C@H](c3ccoc3)C[C@]21C` was run?
The Emax was 104%.

target: T2, Kappa-type opioid receptor (Homo sapiens, UniProt P41145); test: Displacement of [125I]IOXY from human recombinant kappa opioid receptor expressed in CHO cells; type: cell-based
T2 sequence (P41145 whole entry): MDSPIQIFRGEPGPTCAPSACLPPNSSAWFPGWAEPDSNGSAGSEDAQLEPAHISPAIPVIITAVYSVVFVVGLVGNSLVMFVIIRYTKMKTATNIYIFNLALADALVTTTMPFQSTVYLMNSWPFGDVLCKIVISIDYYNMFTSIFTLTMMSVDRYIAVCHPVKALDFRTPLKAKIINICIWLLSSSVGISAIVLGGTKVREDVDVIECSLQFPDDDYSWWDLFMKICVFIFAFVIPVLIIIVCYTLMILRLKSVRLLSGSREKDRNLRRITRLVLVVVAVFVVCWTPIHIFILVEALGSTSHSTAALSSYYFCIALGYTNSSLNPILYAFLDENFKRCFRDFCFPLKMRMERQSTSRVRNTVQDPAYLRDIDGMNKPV

For `COC(=O)[C@@H]1C[C@H](OC(=O)C2CCCCC2)C(=O)[C@H]2[C@@]1(C)CC[C@H]1C(=O)O[C@H](c3ccoc3)C[C@]21C`, which Ki is on record?
Its Ki is 2010 nM.

Which Ki does the source give for `COC(=O)[C@@H]1C[C@H](OC(=O)c2ccccc2[N+](=O)[O-])C(=O)[C@H]2[C@@]1(C)CC[C@H]1C(=O)O[C@H](c3ccoc3)C[C@]21C` here?
Its Ki is 900 nM.

For `COC(=O)[C@@H]1C[C@H](NC(=O)c2ccccc2)C(=O)[C@H]2[C@@]1(C)CC[C@H]1C(=O)O[C@H](c3ccoc3)C[C@]21C`, which Ki is on record?
Its Ki is 7430 nM.

`COC(=O)[C@@H]1C[C@H](OC(=O)c2ccc3ccccc3c2)C(=O)[C@H]2[C@@]1(C)CC[C@H]1C(=O)O[C@H](c3ccoc3)C[C@]21C` was tested. Which Ki did it give?
The Ki was 5490 nM.

`COC(=O)[C@@H]1C[C@H](OC(=O)c2cc3ccccc3o2)C(=O)[C@H]2[C@@]1(C)CC[C@H]1C(=O)O[C@H](c3ccoc3)C[C@]21C` was tested. Which Ki did it give?
The Ki was 70 nM.

species on record: Homo sapiens; test: Selectivity for human recombinant kappa opioid receptor over human recombinant delta opioid receptor

For `COC(=O)[C@@H]1C[C@H](OC(=O)C2CCCCC2)C(=O)[C@H]2[C@@]1(C)CC[C@H]1C(=O)O[C@H](c3ccoc3)C[C@]21C`, which Ratio Ki is on record?
Its Ratio Ki is greater than 5.

With `COC(=O)[C@@H]1C[C@H](OC(=O)c2ccccc2[N+](=O)[O-])C(=O)[C@H]2[C@@]1(C)CC[C@H]1C(=O)O[C@H](c3ccoc3)C[C@]21C` as the compound, how does the Ratio Ki read?
The Ratio Ki was greater than 11.

With `COC(=O)[C@@H]1C[C@H](NC(=O)c2ccccc2)C(=O)[C@H]2[C@@]1(C)CC[C@H]1C(=O)O[C@H](c3ccoc3)C[C@]21C` as the compound, how does the Ratio Ki read?
Its Ratio Ki is 0.11.

`COC(=O)[C@@H]1C[C@H](OC(=O)c2cccs2)C(=O)[C@H]2[C@@]1(C)CC[C@H]1C(=O)O[C@H](c3ccoc3)C[C@]21C` was tested. Which Ratio Ki did it give?
The Ratio Ki was 5.

`COC(=O)[C@@H]1C[C@H](OC(=O)c2ccc3ccccc3c2)C(=O)[C@H]2[C@@]1(C)CC[C@H]1C(=O)O[C@H](c3ccoc3)C[C@]21C` was tested. Which Ratio Ki did it give?
Its Ratio Ki is greater than 2.

`COC(=O)[C@@H]1C[C@H](OC(=O)c2cc3ccccc3o2)C(=O)[C@H]2[C@@]1(C)CC[C@H]1C(=O)O[C@H](c3ccoc3)C[C@]21C` was tested. Which Ratio Ki did it give?
Its Ratio Ki is 8.

target: T2, Kappa-type opioid receptor; test: Agonist activity at human recombinant kappa opioid receptor expressed in CHO cells by [35S]GTP-gamma-S binding assay; type: functional, cell-based

For `COC(=O)[C@@H]1C[C@H](OC(=O)c2cc3ccccc3o2)C(=O)[C@H]2[C@@]1(C)CC[C@H]1C(=O)O[C@H](c3ccoc3)C[C@]21C`, which EC50 is on record?
The EC50 was 1120 nM.

target: T1, Mu-type opioid receptor; test: Agonist activity at human recombinant mu opioid receptor expressed in CHO cells by [35S]GTP-gamma-S binding assay; type: functional, cell-based

How did the EC50 turn out when `COC(=O)[C@@H]1C[C@H](NC(=O)c2ccccc2)C(=O)[C@H]2[C@@]1(C)CC[C@H]1C(=O)O[C@H](c3ccoc3)C[C@]21C` was run?
The EC50 was 360 nM.

For `COC(=O)[C@@H]1C[C@H](OC(=O)c2cccs2)C(=O)[C@H]2[C@@]1(C)CC[C@H]1C(=O)O[C@H](c3ccoc3)C[C@]21C`, which EC50 is on record?
Its EC50 is 1150 nM.

With `COC(=O)[C@@H]1C[C@H](OC(=O)c2cc3ccccc3o2)C(=O)[C@H]2[C@@]1(C)CC[C@H]1C(=O)O[C@H](c3ccoc3)C[C@]21C` as the compound, how does the EC50 read?
The EC50 was 1680 nM.

target: T1, Mu-type opioid receptor; test: Agonist activity at mu opioid receptor expressed in HEK293 cells assessed as induction of beta-arrestin-2-GFP plasma membrane translocation at 10 uM after 10 mins; type: functional, cell-based
Procedure, shortened: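 HEK-293 cells stably expressing MOR (~1000 fmol/mg membrane protein), or transiently expressing MOR1, were transiently transfected with βarr2-GFP (2 μg), with or without GRK2 (1.5 μg). After 24–36 h at 37°C and 30 min serum starvation, basal images were taken. Drug was then applied at 10 μM for 10 min, with confocal imaging each minute; cells shown at 5 min. At least 3 independent experiments.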

For `COC(=O)[C@@H]1C[C@H](NC(=O)c2ccccc2)C(=O)[C@H]2[C@@]1(C)CC[C@H]1C(=O)O[C@H](c3ccoc3)C[C@]21C`, which Activity is on record?
The Activity was “Active”.

target: T1, Mu-type opioid receptor; test: Agonist activity at human mu opioid receptor expressed in CHO cells assessed as increase in ERK phosphorylation after 10 mins; type: functional, cell-based
Procedure, shortened: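 CHO cells stably expressing human MOR1 (~800 fmol/mg membrane protein), serum-starved 30 min at 37°C, then treated 10 min, with naloxone present where indicated. Lysates were run on SDS-PAGE and immunoblotted for total ERK1/2, then stripped and reprobed for phospho-ERK (Tyr204), with HRP chemiluminescence detection. Densitometry; at least three experiments in triplicate.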

Which Activity does the source give for `COC(=O)[C@@H]1C[C@H](NC(=O)c2ccccc2)C(=O)[C@H]2[C@@]1(C)CC[C@H]1C(=O)O[C@H](c3ccoc3)C[C@]21C` here?
The Activity was “Dose-dependent effect”.

species on record: Homo sapiens; test: Selectivity for human recombinant kappa opioid receptor over human recombinant mu opioid receptor

For `COC(=O)[C@@H]1C[C@H](OC(=O)C2CCCCC2)C(=O)[C@H]2[C@@]1(C)CC[C@H]1C(=O)O[C@H](c3ccoc3)C[C@]21C`, which Ratio Ki is on record?
The Ratio Ki was 0.5.

For `COC(=O)[C@@H]1C[C@H](OC(=O)c2ccccc2[N+](=O)[O-])C(=O)[C@H]2[C@@]1(C)CC[C@H]1C(=O)O[C@H](c3ccoc3)C[C@]21C`, which Ratio Ki is on record?
The Ratio Ki was 8.

`COC(=O)[C@@H]1C[C@H](NC(=O)c2ccccc2)C(=O)[C@H]2[C@@]1(C)CC[C@H]1C(=O)O[C@H](c3ccoc3)C[C@]21C` was tested. Which Ratio Ki did it give?
The Ratio Ki was 0.0004.

With `COC(=O)[C@@H]1C[C@H](OC(=O)c2cccs2)C(=O)[C@H]2[C@@]1(C)CC[C@H]1C(=O)O[C@H](c3ccoc3)C[C@]21C` as the compound, how does the Ratio Ki read?
The Ratio Ki was 0.04.

How did the Ratio Ki turn out when `COC(=O)[C@@H]1C[C@H](OC(=O)c2ccc3ccccc3c2)C(=O)[C@H]2[C@@]1(C)CC[C@H]1C(=O)O[C@H](c3ccoc3)C[C@]21C` was run?
The Ratio Ki was 0.03.

Which Ratio Ki does the source give for `COC(=O)[C@@H]1C[C@H](OC(=O)c2cc3ccccc3o2)C(=O)[C@H]2[C@@]1(C)CC[C@H]1C(=O)O[C@H](c3ccoc3)C[C@]21C` here?
The Ratio Ki was 0.14.

target: T1, Mu-type opioid receptor; test: Displacement of [125I]IOXY from human recombinant mu opioid receptor expressed in CHO cells; type: cell-based

Which Ki does the source give for `COC(=O)[C@@H]1C[C@H](OC(=O)C2CCCCC2)C(=O)[C@H]2[C@@]1(C)CC[C@H]1C(=O)O[C@H](c3ccoc3)C[C@]21C` here?
Its Ki is 1030 nM.

`COC(=O)[C@@H]1C[C@H](OC(=O)c2ccccc2[N+](=O)[O-])C(=O)[C@H]2[C@@]1(C)CC[C@H]1C(=O)O[C@H](c3ccoc3)C[C@]21C` was tested. Which Ki did it give?
The Ki was 7550 nM.

`COC(=O)[C@@H]1C[C@H](NC(=O)c2ccccc2)C(=O)[C@H]2[C@@]1(C)CC[C@H]1C(=O)O[C@H](c3ccoc3)C[C@]21C` was tested. Which Ki did it give?
Its Ki is 3.1 nM.

For `COC(=O)[C@@H]1C[C@H](OC(=O)c2ccc3ccccc3c2)C(=O)[C@H]2[C@@]1(C)CC[C@H]1C(=O)O[C@H](c3ccoc3)C[C@]21C`, which Ki is on record?
Its Ki is 180 nM.

`COC(=O)[C@@H]1C[C@H](OC(=O)c2cc3ccccc3o2)C(=O)[C@H]2[C@@]1(C)CC[C@H]1C(=O)O[C@H](c3ccoc3)C[C@]21C` was tested. Which Ki did it give?
Its Ki is 10 nM.

target: T2, Kappa-type opioid receptor; test: Agonist activity at human recombinant kappa opioid receptor expressed in CHO cells by [35S]GTPgammaS binding assay relative to (-)-U50,488; type: functional, cell-based

With `COC(=O)[C@@H]1C[C@H](OC(=O)c2cc3ccccc3o2)C(=O)[C@H]2[C@@]1(C)CC[C@H]1C(=O)O[C@H](c3ccoc3)C[C@]21C` as the compound, how does the Emax read?
Its Emax is 109%.

target: Delta-type opioid receptor (Homo sapiens, UniProt P41143); test: Displacement of [125I]IOXY from human recombinant delta opioid receptor expressed in CHO cells; type: cell-based
Sequence (P41143 whole entry): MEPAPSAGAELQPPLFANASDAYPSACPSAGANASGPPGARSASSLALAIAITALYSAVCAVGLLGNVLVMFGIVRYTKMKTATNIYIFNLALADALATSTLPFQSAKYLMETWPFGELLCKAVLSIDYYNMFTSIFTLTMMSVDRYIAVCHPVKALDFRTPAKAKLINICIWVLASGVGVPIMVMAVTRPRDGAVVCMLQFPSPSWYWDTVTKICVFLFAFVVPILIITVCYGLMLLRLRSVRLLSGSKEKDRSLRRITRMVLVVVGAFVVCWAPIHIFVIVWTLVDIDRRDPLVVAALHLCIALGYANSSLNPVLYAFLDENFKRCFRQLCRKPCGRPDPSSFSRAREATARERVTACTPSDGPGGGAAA

With `COC(=O)[C@@H]1C[C@H](OC(=O)C2CCCCC2)C(=O)[C@H]2[C@@]1(C)CC[C@H]1C(=O)O[C@H](c3ccoc3)C[C@]21C` as the compound, how does the Ki read?
The Ki was greater than 10000 nM.

`COC(=O)[C@@H]1C[C@H](OC(=O)c2ccccc2[N+](=O)[O-])C(=O)[C@H]2[C@@]1(C)CC[C@H]1C(=O)O[C@H](c3ccoc3)C[C@]21C` was tested. Which Ki did it give?
The Ki was greater than 10000 nM.

`COC(=O)[C@@H]1C[C@H](NC(=O)c2ccccc2)C(=O)[C@H]2[C@@]1(C)CC[C@H]1C(=O)O[C@H](c3ccoc3)C[C@]21C` was tested. Which Ki did it give?
Its Ki is 810 nM.

With `COC(=O)[C@@H]1C[C@H](OC(=O)c2ccc3ccccc3c2)C(=O)[C@H]2[C@@]1(C)CC[C@H]1C(=O)O[C@H](c3ccoc3)C[C@]21C` as the compound, how does the Ki read?
Its Ki is greater than 10000 nM.

`COC(=O)[C@@H]1C[C@H](OC(=O)c2cc3ccccc3o2)C(=O)[C@H]2[C@@]1(C)CC[C@H]1C(=O)O[C@H](c3ccoc3)C[C@]21C` was tested. Which Ki did it give?
The Ki was 580 nM.
